ChEMBL document CHEMBL3044908, “Pinolide, a new nonenolide produced by Didymella pinodes , the causal agent of ascochyta blight on Pisum sativum” (J Agric Food Chem, 2012)
Activity calls are given as the source filed them. The rule behind the calls is not given here.

Legend:
[1] = system: Vicia faba; assay: Phytotoxicity against Vicia faba assessed as area of lesions at 1 mg/ml at 20 degC for 4 days; assay type: organism-based; details: in vivo, 96 h
Method in brief: (§1)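 Whole plants grown one per pot in 1:1 sand/peat at 20 °C, 12 h light/dark, until about seven leaves. One leaflet detached, placed abaxial side up on 0.4% water agar, epidermis cut (three cuts over 3 mm2). A 20 μL drop of metabolite (5% MeOH in water) applied over cuts, kept at 20 °C, 12 h photoperiod. 3–4 replicates, randomized; 5% MeOH control; lesion area in mm2.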

[2] = system: Cirsium arvense; assay: Phytotoxicity against Cirsium arvense (Canada thistle) assessed as area of lesions at 1 mg/ml at 20 degC for 4 days; assay type: functional; method in brief: as §1
[3] = system: Lupinus albus; assay: Phytotoxicity against Lupinus albus assessed as area of lesions at 1 mg/ml at 20 degC for 4 days; assay type: organism-based; details: in vivo, 96 h; method in brief: as §1
[4] = system: Medicago truncatula; assay: Phytotoxicity against Medicago truncatula assessed as area of lesions at 1 mg/ml at 20 degC for 4 days; assay type: organism-based; details: in vivo, 96 h; method in brief: as §1
[5] = system: Chenopodium album; assay: Phytotoxicity against Chenopodium album assessed as area of lesions at 1 mg/ml at 20 degC for 4 days; assay type: functional; method in brief: as §1
[6] = system: Cicer arietinum; assay: Phytotoxicity against Cicer arietinum assessed as area of lesions at 1 mg/ml at 20 degC for 4 days; assay type: organism-based; details: in vivo, 96 h; method in brief: as §1
[7] = system: Lathyrus sativus; assay: Phytotoxicity against Lathyrus sativus assessed as area of lesions at 1 mg/ml at 20 degC for 4 days; assay type: organism-based; details: in vivo, 96 h; method in brief: as §1
[8] = system: Lens culinaris; assay: Phytotoxicity against Lens culinaris assessed as area of lesions at 1 mg/ml at 20 degC for 4 days; assay type: organism-based; details: in vivo, 96 h; method in brief: as §1
[9] = system: Sonchus arvensis; assay: Phytotoxicity against Sonchus arvensis (field sow-thistle) assessed as area of lesions at 1 mg/ml at 20 degC for 4 days; assay type: functional; method in brief: as §1
[10] = system: Pisum fulvum; assay: Phytotoxicity against Pisum fulvum assessed as area of lesions at 1 mg/ml at 20 degC for 4 days; assay type: organism-based; details: lathyrus fulvus, in vivo, 96 h; method in brief: as §1
[11] = system: Phaseolus vulgaris; assay: Phytotoxicity against Phaseolus vulgaris assessed as area of lesions at 1 mg/ml at 20 degC for 4 days; assay type: organism-based; details: in vivo, 96 h; method in brief: as §1
[12] = system: Pisum sativum; assay: Phytotoxicity against Pisum sativum (pea)assessed as area of lesions at 1 mg/ml at 20 degC for 4 days; assay type: organism-based; details: lathyrus oleraceus, in vivo, 96 h; method in brief: as §1

| SMILES | Activity [1] | Activity [2] | Activity [3] | Activity [4] | Activity [5] | Activity [6] | Activity [7] | Activity [8] | Activity [9] | Activity [10] | Activity [11] | Activity [12] |
| --- | --- | --- | --- | --- | --- | --- | --- | --- | --- | --- | --- | --- |
| CCC[C@H]1OC(=O)[C@@H](O)CC/C=C/[C@@H](O)[C@@H]1O (relative stereo) [Pinolide] | Non-toxic | inactive | Non-toxic | Non-toxic | inactive | Non-toxic | Non-toxic | Non-toxic | inactive | Non-toxic | Non-toxic | Non-toxic |
| C/C=C/C=C/C(=O)O[C@H]1CC/C=C/[C@H](O)[C@H](O)[C@@H](CCC)OC1=O [PINOLIDOXIN] | 7.2 mm2 | 25 mm2 | 73.6 mm2 | 49.2 mm2 | 47.8 mm2 | 9.1 mm2 | 41.9 mm2 | 45.5 mm2 | 23.6 mm2 | 21.5 mm2 | 34 mm2 | 45.5 mm2 |
| CCC[C@H]1OC(=O)[C@H](O)CC/C=C/[C@H](O)[C@@H]1O [HERBARUMIN II] | Non-toxic | inactive | Non-toxic | Non-toxic | inactive | Non-toxic | Non-toxic | Non-toxic | inactive | Non-toxic | Non-toxic | Non-toxic |
| CCC[C@H]1OC(=O)[C@@H](O)CC/C=C/[C@H](O)[C@@H]1O | Non-toxic | inactive | Non-toxic | Non-toxic | inactive | Non-toxic | Non-toxic | Non-toxic | inactive | Non-toxic | Non-toxic | Non-toxic |
